Laboratory results as given in paper PMC4312754 (Neuropharmacology, 2014).
Substitutions are numbered along the chain they refer to.

What was measured:
Assay in all cases: two-electrode voltage clamp, Xenopus oocytes
Assay type in all cases: cell-based
5-HT3AB receptor [1] = biological target: T1, 5-HT3AB receptor (Homo sapiens, UniProt O95264+P46098, P46098:E124Q)
T1 sequence (P46098 24-478 E124Q): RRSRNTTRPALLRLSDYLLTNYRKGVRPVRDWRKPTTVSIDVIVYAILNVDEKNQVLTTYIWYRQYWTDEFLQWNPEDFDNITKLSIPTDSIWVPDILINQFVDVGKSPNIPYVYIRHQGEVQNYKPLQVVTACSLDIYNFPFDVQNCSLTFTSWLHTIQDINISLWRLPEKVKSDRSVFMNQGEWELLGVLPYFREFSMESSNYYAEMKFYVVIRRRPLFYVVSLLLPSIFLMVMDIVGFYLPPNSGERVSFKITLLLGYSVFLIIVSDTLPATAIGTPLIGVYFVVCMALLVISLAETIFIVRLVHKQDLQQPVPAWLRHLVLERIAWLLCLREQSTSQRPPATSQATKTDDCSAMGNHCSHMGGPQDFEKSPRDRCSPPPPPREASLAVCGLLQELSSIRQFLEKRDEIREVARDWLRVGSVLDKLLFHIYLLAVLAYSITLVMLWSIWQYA
T1 sequence (O95264 22-441): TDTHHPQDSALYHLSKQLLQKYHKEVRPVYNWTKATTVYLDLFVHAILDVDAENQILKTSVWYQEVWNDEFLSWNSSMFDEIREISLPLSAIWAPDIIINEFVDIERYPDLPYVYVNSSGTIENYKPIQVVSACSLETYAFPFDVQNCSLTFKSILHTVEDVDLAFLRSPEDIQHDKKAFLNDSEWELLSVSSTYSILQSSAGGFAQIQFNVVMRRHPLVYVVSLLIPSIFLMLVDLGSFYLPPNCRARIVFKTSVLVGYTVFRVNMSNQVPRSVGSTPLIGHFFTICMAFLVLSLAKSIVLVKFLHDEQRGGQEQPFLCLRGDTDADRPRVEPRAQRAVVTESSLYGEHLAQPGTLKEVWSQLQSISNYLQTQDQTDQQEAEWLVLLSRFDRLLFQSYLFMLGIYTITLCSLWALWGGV
Summary of the method: (§1)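 Human 5-HT3A and 5-HT3B subunits with point mutations were used. Defolliculated stage V–VI Xenopus oocytes were injected with 5–25 ng mRNA and incubated 24–72 h at 18 °C. Recordings were at 22–25 °C, holding at −60 mV. Agonist in Ca2+-free ND96 (pH 7.5) was applied for 15 s, then washed 116 s.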

5-HT3AB receptor [2] = biological target: T2, 5-HT3AB receptor (Homo sapiens, UniProt O95264+P46098, P46098:Y148A)
T2 sequence (P46098 24-478 Y148A): T1 sequence (P46098 24-478 E124Q) with Q101E, Y125A
T2 sequence (O95264 22-441): T1 sequence (O95264 22-441)
Summary of the method: as §1

5-HT3AB receptor [3] = biological target: T3, 5-HT3AB receptor (Homo sapiens, UniProt O95264+P46098, O95264:Y146A)
T3 sequence (P46098 24-478): T1 sequence (P46098 24-478 E124Q) with Q101E
T3 sequence (O95264 22-441 Y146A): T1 sequence (O95264 22-441) with Y125A
Summary of the method: as §1

5-HT3AB receptor [4] = biological target: T4, 5-HT3AB receptor (Homo sapiens, UniProt O95264+P46098, O95264:E122Q/P46098:E124Q)
T4 sequence (P46098 24-478 E124Q): T1 sequence (P46098 24-478 E124Q)
T4 sequence (O95264 22-441 E122Q): T1 sequence (O95264 22-441) with E101Q
Summary of the method: as §1

5-HT3AB receptor [5] = biological target: T5, 5-HT3AB receptor (Homo sapiens, UniProt O95264+P46098, O95264:E122A)
T5 sequence (P46098 24-478): T1 sequence (P46098 24-478 E124Q) with Q101E
T5 sequence (O95264 22-441 E122A): T1 sequence (O95264 22-441) with E101A
Summary of the method: as §1

[6] = biological target: T6, 5-HT3A receptor (homomeric) (Homo sapiens, UniProt P46098, Y148A)
T6 sequence (P46098 24-478 Y148A): T1 sequence (P46098 24-478 E124Q) with Q101E, Y125A

5-HT3AB receptor [7] = biological target: T7, 5-HT3AB receptor (Homo sapiens, UniProt O95264+P46098, O95264:E122Q/O95264:Y146A)
T7 sequence (P46098 24-478): T1 sequence (P46098 24-478 E124Q) with Q101E
T7 sequence (O95264 22-441 E122Q/Y146A): T1 sequence (O95264 22-441) with E101Q, Y125A
Summary of the method: as §1

5-HT3AB receptor [8] = biological target: T8, 5-HT3AB receptor (Homo sapiens, UniProt O95264+P46098, O95264:E122Q)
T8 sequence (P46098 24-478): T1 sequence (P46098 24-478 E124Q) with Q101E
T8 sequence (O95264 22-441 E122Q): T1 sequence (O95264 22-441) with E101Q
Summary of the method: as §1

EC50 (5-HT3AB receptor [1]): 3 ± 0.7 µM | EC50 (5-HT3AB receptor [2]): 11.2 ± 0.6 µM | EC50 (5-HT3AB receptor [3]): 4.3 ± 0.3 µM | EC50 (5-HT3AB receptor [4]): 2.4 ± 0.4 µM | EC50 (5-HT3AB receptor [5]): 2.4 ± 0.1 µM | EC50 [6]: 24.7 ± 0.9 µM | EC50 (5-HT3AB receptor [7]): 3.5 ± 0.1 µM | EC50 (5-HT3AB receptor [8]): 2.3 ± 0.1 µM
Compound: N=C(N)NC(=N)Nc1cccc(Cl)c1 [mCPBG]
